Test results: ChEMBL document CHEMBL1287768, “Synthesis and pharmacological characterization of 5-phenyl-2-[2-(1-piperidinylcarbonyl)phenyl]-2,3-dihydro-1H-pyrrolo[1,2-c]imidazol-1-ones: a new class of Neuropeptide S antagonists” (Bioorg Med Chem Lett, 2010)
Values belong to the compound of their own block, whether it stands above or below them.

Key:
Neuropeptide S receptor = target: T1, Neuropeptide S receptor (Homo sapiens, UniProt Q6W5P4); test: Antagonist activity at human recombinant GPR154 receptor expressed in HEK293 cells assessed as inhibition of neuropeptide S-induced increase of intracellular calcium level by FLIPR assay; type: functional, cell-based
T1 sequence (Q6W5P4 whole entry): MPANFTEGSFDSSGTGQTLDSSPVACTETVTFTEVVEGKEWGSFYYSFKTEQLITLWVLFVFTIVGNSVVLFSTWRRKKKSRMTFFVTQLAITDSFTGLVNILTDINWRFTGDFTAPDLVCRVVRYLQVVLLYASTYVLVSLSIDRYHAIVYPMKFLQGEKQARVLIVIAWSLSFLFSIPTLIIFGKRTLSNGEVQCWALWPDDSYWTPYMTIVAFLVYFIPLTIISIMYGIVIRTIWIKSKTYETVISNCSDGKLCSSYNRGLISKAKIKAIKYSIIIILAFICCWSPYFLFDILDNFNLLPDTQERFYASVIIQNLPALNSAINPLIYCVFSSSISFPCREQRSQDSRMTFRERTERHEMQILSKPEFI
How it was run: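 Transient expression of human GPR154 in HEK293; cells seeded 18.000/well, 24 h at 37 °C, 5% CO₂. Fluo-4-AM loading 1 h at 37 °C, HBSS wash. Calcium rise evoked by EC₈₀ Neuropeptide S, read by FLIPR; response normalised to 30 nM NPS maximum (max minus min RFU); pIC₅₀ by nonlinear regression.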

Liver microsomes [1] = test: Intrinsic clearance in rat liver microsomes assessed per gram of protein; type: ADME, Microsome
[2] = Clearance in rat blood at 1 mg/kg, po; type: ADME, organism-based; parameters: dose 1 mg/kg, route oral
How it was run: (§1)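 Rat, single oral 1 mg/kg in 5% DMSO + 0.5% HPMC in water; blood sampled for clearance, half-life, distribution volume and oral bioavailability.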

Liver microsomes [3] = test: Intrinsic clearance in human liver microsomes assessed per gram of protein; type: ADME, Microsome
Cytochrome P450 1A2 = target: T2, Cytochrome P450 1A2 (Homo sapiens, UniProt P05177); test: Inhibition of CYP1A2; type: ADME
T2 sequence (P05177 whole entry): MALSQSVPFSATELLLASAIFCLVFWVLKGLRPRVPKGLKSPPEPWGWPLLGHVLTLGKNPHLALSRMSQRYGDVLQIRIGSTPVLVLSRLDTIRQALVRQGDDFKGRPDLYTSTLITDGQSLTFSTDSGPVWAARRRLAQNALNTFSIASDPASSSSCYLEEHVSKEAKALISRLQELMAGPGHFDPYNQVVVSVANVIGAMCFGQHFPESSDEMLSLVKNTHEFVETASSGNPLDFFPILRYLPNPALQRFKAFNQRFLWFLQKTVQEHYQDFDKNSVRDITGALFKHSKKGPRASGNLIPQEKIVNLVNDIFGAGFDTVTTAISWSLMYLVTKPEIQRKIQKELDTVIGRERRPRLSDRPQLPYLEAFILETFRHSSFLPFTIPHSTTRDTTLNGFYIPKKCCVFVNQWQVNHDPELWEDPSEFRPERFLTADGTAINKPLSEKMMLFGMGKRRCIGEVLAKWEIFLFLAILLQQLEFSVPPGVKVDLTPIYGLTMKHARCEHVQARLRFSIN

Cytochrome P450 3A4 = Cytochrome P450 3A4 (Homo sapiens, UniProt P08684); test: Inhibition of CYP3A4; type: ADME
Chain of Cytochrome P450 3A4 (P08684 whole entry): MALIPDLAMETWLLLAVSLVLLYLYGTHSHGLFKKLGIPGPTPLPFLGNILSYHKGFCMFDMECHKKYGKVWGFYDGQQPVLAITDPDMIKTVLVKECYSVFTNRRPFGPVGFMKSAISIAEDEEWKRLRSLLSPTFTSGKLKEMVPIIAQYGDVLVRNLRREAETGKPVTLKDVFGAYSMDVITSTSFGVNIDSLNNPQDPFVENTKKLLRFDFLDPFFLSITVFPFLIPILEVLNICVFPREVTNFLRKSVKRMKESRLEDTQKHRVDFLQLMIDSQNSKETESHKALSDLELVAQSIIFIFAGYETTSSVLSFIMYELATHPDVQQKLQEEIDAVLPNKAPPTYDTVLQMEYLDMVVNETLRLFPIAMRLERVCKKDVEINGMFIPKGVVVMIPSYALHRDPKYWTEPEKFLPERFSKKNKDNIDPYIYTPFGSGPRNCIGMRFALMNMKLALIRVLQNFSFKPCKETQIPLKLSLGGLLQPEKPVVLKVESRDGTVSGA

[4] = Ratio of drug level in brain to blood in rat at 1 mg/kg, po; type: ADME, organism-based; parameters: dose 1 mg/kg, route oral
How it was run: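 Rats received a single oral dose of 1 mg/kg, formulated in 5% DMSO + 0.5% HPMC in water. Drug levels were measured in blood and brain, and the brain/blood ratio was calculated from them. The work followed European directive 86/609/EEC.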

[5] = Bioavailability in rat at 1 mg/kg, po; type: ADME, organism-based; conditions: in vivo; how it was run: as §1
Cytochrome P450 2D6 = Cytochrome P450 2D6 (Homo sapiens, UniProt P10635); test: Inhibition of CYP2D6; type: ADME
Chain of Cytochrome P450 2D6 (P10635 whole entry): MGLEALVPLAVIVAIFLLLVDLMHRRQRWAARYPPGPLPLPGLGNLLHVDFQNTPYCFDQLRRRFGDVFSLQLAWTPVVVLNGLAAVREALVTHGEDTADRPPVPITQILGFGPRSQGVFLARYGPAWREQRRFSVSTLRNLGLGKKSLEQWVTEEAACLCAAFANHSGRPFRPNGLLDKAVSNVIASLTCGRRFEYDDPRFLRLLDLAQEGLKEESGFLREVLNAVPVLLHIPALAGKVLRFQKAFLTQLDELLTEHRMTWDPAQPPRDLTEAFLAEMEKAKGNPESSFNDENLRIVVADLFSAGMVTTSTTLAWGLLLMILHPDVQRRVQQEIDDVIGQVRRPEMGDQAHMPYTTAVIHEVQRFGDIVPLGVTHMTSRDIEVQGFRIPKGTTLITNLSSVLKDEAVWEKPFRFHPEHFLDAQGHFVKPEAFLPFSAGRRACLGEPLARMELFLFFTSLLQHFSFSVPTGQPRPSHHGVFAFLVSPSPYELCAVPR

Rattus norvegicus = test: Volume of distribution in rat at 1 mg/kg, po; type: ADME, organism-based; parameters: dose 1 mg/kg, route oral; conditions: in vivo; how it was run: as §1
[6] = Half life in rat at 1 mg/kg, po; type: ADME, organism-based; parameters: dose 1 mg/kg, route oral; conditions: in vivo; how it was run: as §1
Cytochrome P450 2C19 = Cytochrome P450 2C19 (Homo sapiens, UniProt P33261); test: Inhibition of CYP2C19; type: ADME
Chain of Cytochrome P450 2C19 (P33261 whole entry): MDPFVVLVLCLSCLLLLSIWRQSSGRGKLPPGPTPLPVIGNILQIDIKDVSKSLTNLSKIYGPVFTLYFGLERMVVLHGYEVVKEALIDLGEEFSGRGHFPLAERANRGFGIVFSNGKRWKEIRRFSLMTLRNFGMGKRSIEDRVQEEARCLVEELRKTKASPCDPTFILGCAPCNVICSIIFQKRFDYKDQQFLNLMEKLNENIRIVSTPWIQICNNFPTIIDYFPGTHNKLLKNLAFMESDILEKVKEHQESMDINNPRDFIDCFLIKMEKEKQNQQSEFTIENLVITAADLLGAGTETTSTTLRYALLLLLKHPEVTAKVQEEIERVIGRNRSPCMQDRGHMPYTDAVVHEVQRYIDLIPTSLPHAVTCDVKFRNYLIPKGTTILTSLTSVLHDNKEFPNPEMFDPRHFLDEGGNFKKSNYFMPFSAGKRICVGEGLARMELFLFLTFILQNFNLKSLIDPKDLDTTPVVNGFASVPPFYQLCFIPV

Cytochrome P450 2C9 = Cytochrome P450 2C9 (Homo sapiens, UniProt P11712); test: Inhibition of CYP2C9; type: ADME
Chain of Cytochrome P450 2C9 (P11712 whole entry): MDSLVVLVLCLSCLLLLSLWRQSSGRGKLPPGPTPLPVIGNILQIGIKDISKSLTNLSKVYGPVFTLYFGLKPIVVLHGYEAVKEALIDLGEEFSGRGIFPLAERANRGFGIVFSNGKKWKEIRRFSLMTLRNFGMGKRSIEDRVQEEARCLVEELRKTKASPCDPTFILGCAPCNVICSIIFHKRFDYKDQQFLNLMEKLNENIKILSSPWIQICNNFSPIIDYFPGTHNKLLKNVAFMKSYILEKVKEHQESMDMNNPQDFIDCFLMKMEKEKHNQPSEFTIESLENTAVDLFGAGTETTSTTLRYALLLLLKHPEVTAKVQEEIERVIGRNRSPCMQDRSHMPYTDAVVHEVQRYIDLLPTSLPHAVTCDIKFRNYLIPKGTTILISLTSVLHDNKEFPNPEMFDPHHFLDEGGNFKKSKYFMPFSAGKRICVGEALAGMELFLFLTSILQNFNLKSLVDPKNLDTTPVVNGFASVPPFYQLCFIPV

Structure (SMILES): O=C(Nc1ccccc1C(=O)N1CCCCC1)c1ccc(-c2ccccc2)s1
- IC50 (Neuropeptide S receptor): 794 nM

Structure (SMILES): O=C(Nc1ccccc1C(=O)N1CCCCC1)c1ccc(-c2ccccc2)[nH]1
- IC50 (Neuropeptide S receptor): > 5010 nM

Structure (SMILES): O=C(c1ccccc1N1CCn2c(ccc2-c2ccccc2)C1=O)N1CCCCC1
- IC50 (Neuropeptide S receptor): > 5010 nM

Structure (SMILES): O=C(c1ccccc1N1CCCn2c(ccc2-c2ccccc2)C1=O)N1CCCCC1
- IC50 (Neuropeptide S receptor): > 5010 nM

Stronger by IC50 (Neuropeptide S receptor), values ahead:

- CL (Liver microsomes [1]): 26.3 mL/min/g
- IC50 (Neuropeptide S receptor): 10 nM
- CL/F [2]: 69 mL/min/kg
- CL (Liver microsomes [3]): 6.9 mL/min/g
- IC50 (Cytochrome P450 1A2): > 5000 nM
- IC50 (Cytochrome P450 3A4): > 5000 nM
- Kp [4]: 0.3
- bioavailability [5]: 1%
- IC50 (Cytochrome P450 2D6): > 5000 nM
- Vd (Rattus norvegicus): 2.4 L/kg
- half-life [6]: 42 min
- IC50 (Cytochrome P450 2C19): > 5000 nM
- IC50 (Cytochrome P450 2C9): > 5000 nM
Structure (SMILES): O=C(c1ccccc1N1Cn2c(ccc2-c2ccccc2)C1=O)N1CCCCC1

- IC50 (Neuropeptide S receptor): 251 nM
Structure (SMILES): O=C(Nc1ccccc1C(=O)N1CCCCC1)c1cccc(-c2ccccc2)c1

- IC50 (Neuropeptide S receptor): 31.6 nM
Structure (SMILES): O=C(Nc1ccccc1C(=O)N1CCCCC1)c1ccc(-c2ccccc2)o1

- IC50 (Neuropeptide S receptor): 20 nM
Structure (SMILES): O=C(Nc1ccccc1C(=O)N1CCCCC1)c1cccc(-c2ccccc2)n1

- IC50 (Neuropeptide S receptor): 2 nM
Structure (SMILES): O=C(NCc1ccccc1)N1CCN2C(=O)OC(c3ccccc3)(c3ccccc3)C2C1 (stereo unspecified)
